Assay results as given in ChEMBL document CHEMBL2407020, “Design, synthesis, and evaluation of novel VEGFR2 kinase inhibitors: discovery of [1,2,4]triazolo[1,5-a]pyridine derivatives with slow dissociation kinetics” (Bioorg Med Chem, 2013).
≈ marks a conversion by molar mass, not a printed value.

Legend:
[1] = Metabolic stability in human liver microsomes; assay type: ADME, Microsome; conditions: read-out: Stability
How it was run: (§1)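 Metabolic stability measured in hepatic microsomes, expressed in µL/min/mg.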

[2] = Kinetic solubility of the compound in 2nd fluid of Disintegration Test of the Japanese Pharmacopoeia at pH 6.8; assay type: physicochemical; conditions: read-out: Kinetic_solubility
How it was run: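 Kinetic solubility measured in JP2 (2nd fluid of Disintegration Test, Japanese Pharmacopoeia), pH 6.8.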

[3] = Metabolic stability in mouse liver microsomes; assay type: ADME, Microsome; conditions: read-out: Stability; how it was run: as §1

A microsomal CLint [1] of 6 µL/min/mg, a solubility kinetic [2] of 1.7 µg/mL (≈ 3.94 µM) and a microsomal CLint [3] of 43 µL/min/mg were found for Cc1cc(C(=O)Nc2cccc(Oc3ccc4nc(NC(=O)C5CC5)cn4n3)c2)n(C)n1 in this work.
A solubility kinetic [2] of 1.2 µg/mL (≈ 2.78 µM) was found for Cc1cc(C(=O)Nc2cccc(Oc3ccc4nc(NC(=O)C5CC5)nn4c3)c2)n(C)n1 in this work.
A solubility kinetic [2] of 53 µg/mL (≈ 119 µM) was found for Cc1cc(C(=O)Nc2cc(Oc3ccc4nc(NC(=O)C5CC5)nn4c3)ccc2C)n(C)n1 in this work.
A solubility kinetic [2] of 3.2 µg/mL (≈ 7.18 µM) was found for Cc1cc(NC(=O)c2cc(C)nn2C)cc(Oc2ccc3nc(NC(=O)C4CC4)nn3c2)c1 in this work.
A microsomal CLint [1] of 10 µL/min/mg, a solubility kinetic [2] of 65 µg/mL (≈ 145 µM) and a microsomal CLint [3] of 45 µL/min/mg were found for Cc1cc(C(=O)Nc2cc(Oc3ccc4nc(NC(=O)C5CC5)nn4c3)ccc2F)n(C)n1 in this work.
A solubility kinetic [2] of 0.73 µg/mL (≈ 1.7 µM) was found for Cc1cc(C(=O)Nc2cccc(Oc3ccc4nc(NC(=O)C5CC5)cn4c3)c2)n(C)n1 in this work.
A solubility kinetic [2] of 2.9 µg/mL (≈ 6.52 µM) was found for Cc1cc(C(=O)Nc2cc(Oc3ccc4nc(NC(=O)C5CC5)cn4c3)ccc2C)n(C)n1 in this work.
A solubility kinetic [2] of less than 0.04 µg/mL was found for Cc1cc(C(=O)Nc2cccc(Oc3ccc4nc(NC(=O)C5CC5)sc4n3)c2)n(C)n1 in this work.
A solubility kinetic [2] of 4.8 µg/mL (≈ 10.4 µM) was found for Cc1cc(C(=O)Nc2cc(Oc3ccc4nc(NC(=O)C5CC5)sc4n3)ccc2C)n(C)n1 in this work.
A solubility kinetic [2] of 3.7 µg/mL (≈ 8.31 µM) was found for Cc1cc(C(=O)Nc2ccc(C)c(Oc3ccc4nc(NC(=O)C5CC5)nn4c3)c2)n(C)n1 in this work.
A solubility kinetic [2] of 0.16 µg/mL (≈ 0.346 µM) was found for Cc1nc(C(=O)Nc2cc(Oc3ccc4nc(NC(=O)C5CC5)nn4c3)ccc2C)c(C)s1 in this work.
A solubility kinetic [2] of 1.2 µg/mL (≈ 2.49 µM) was found for Cc1ccc(Oc2ccc3nc(NC(=O)C4CC4)nn3c2)cc1NC(=O)c1scc(C)c1Cl in this work.
A microsomal CLint [1] of 6 µL/min/mg, a solubility kinetic [2] greater than 93 µg/mL and a microsomal CLint [3] of 78 µL/min/mg were found for Cc1ccc(Oc2ccc3nc(NC(=O)C4CC4)nn3c2)cc1NC(=O)c1cn(C)nc1C in this work.
A solubility kinetic [2] greater than 80 µg/mL was found for Cc1ccc(Oc2ccc3nc(NC(=O)C4CC4)nn3c2)cc1NC(=O)c1ccnn1C in this work.
A solubility kinetic [2] of 12 µg/mL (≈ 29.4 µM) was found for Cc1ccc(Oc2ccc3nc(NC(=O)C4CC4)nn3c2)cc1NC(=O)CC(C)C in this work.
A solubility kinetic [2] greater than 78 µg/mL was found for Cc1ccc(Oc2ccc3nc(NC(=O)C4CC4)nn3c2)cc1NC(=O)C1CCC1 in this work.
A solubility kinetic [2] of 0.22 µg/mL (≈ 0.492 µM) was found for Cc1cc(C(=O)Nc2cccc(Oc3ccc4nc(NC(=O)C5CC5)sc4c3)c2)n(C)n1 in this work.
